According to ChEMBL document CHEMBL1146375, “Synthetic studies on novel benzimidazolopeptides with antimicrobial, cytotoxic and anthelmintic potential” (2007):
≈ marks a conversion by molar mass, not a printed value.

Columns and labels:
[1] = system: Trichophyton benhamiae; assay: Antifungal activity against Trichophyton mentagrophytes MUCC 665 after 48 hrs by tube dilution method; format: functional, Arthroderma benhamiae
How it was run: (§1)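 Tube dilution MIC as for bacteria (seven concentrations, 200–3.1 […]), with DMSO in place of DMF. Tubes inoculated with fungal culture and incubated 48 h at 37 °C. MIC read from presence or absence of growth.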

[2] = Growth inhibition of EAC cells after 3 hrs; format: functional; conditions: Mus musculus, Ehrlich
How it was run: (§2)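 DLA and EAC cells passaged intraperitoneally in albino mice, harvested after 15–20 days and adjusted to 1 × 10⁶ cells/mL. Dilutions in Dulbecco's medium (500–31.25, some down to 3.91 µg/mL; 5-FU reference) mixed 1:1 with cells and held 3 h at 37 °C. Trypan blue exclusion gave % growth inhibition; CTC50 by graphical extrapolation.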

[3] = system: Staphylococcus aureus; assay: Antibacterial activity against Staphylococcus aureus NCIM 2079 after 18 hrs by tube dilution method; format: functional; conditions: NCIM 2079, 18 h
How it was run: (§3)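 Tube dilution MIC. Stock diluted in sterile broth to seven concentrations from 200 to 3.1 […]. Each tube inoculated with one loopful of test bacterium and incubated 18 h at 37 °C. MIC read from presence or absence of growth.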

[4] = system: Eudrilus; assay: Anthelmintic activity against Eudrilus sp. assessed as mean paralyzing time; format: functional
How it was run: (§4)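 Earthworms exposed to test suspensions at 2 mg mL^-1 (0.2% w/v), made by triturating compound with Tween 80 (0.5%) and distilled water, then mechanically stirred 30 min. Mebendazole suspension prepared alike as reference. Paralysis and death times recorded; death confirmed by no movement in 50 °C water. Means from triplicate sets.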

[5] = Growth inhibition of EAC cells at 62.5 ug/mL after 3 hrs; format: functional; conditions: Mus musculus, Ehrlich; how it was run: as §2
[6] = system: Trichophyton benhamiae; assay: Antifungal activity against Trichophyton mentagrophytes MUCC 665 after 48 hrs by disc diffusion method; format: functional, Arthroderma benhamiae
How it was run: (§5)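 Agar well diffusion on plates inoculated with spore suspension in normal saline from cultures on Sabouraud's broth. Wells punched and loaded with test samples or griseofulvin at 10 mg mL^-1, with DMSO as negative control. Incubated 48 h at 37 °C.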

[7] = Growth inhibition of DLA cells at 31.25 ug/mL after 3 hrs; format: functional; conditions: Mus musculus; how it was run: as §2
[8] = system: Escherichia coli; assay: Antibacterial activity against Escherichia coli NCIM 2065 after 18 hrs by disc diffusion method; format: functional
How it was run: (§6)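 Modified Kirby-Bauer disc diffusion. Plates inoculated with spore suspension (about 6 × 10⁴ spores mL^-1). Sterile 6 mm paper discs carried test samples at 10 mg mL^-1; ciprofloxacin disc as reference, DMF disc as negative control. Plates held 18 h at 37 °C. Inhibition zone diameters (mm) averaged over triplicate sets.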

[9] = system: Bacillus subtilis; assay: Antibacterial activity against Bacillus subtilis NCIM 2063 after 18 hrs by tube dilution method; format: functional; conditions: NCIM 2063, 18 h; how it was run: as §3
[10] = system: Staphylococcus aureus; assay: Antibacterial activity against Staphylococcus aureus NCIM 2079 after 18 hrs by disc diffusion method; format: functional; how it was run: as §6
[11] = system: Aspergillus niger; assay: Antifungal activity against Aspergillus niger MUCC 177 after 48 hrs by disc diffusion method; format: functional; how it was run: as §5
[12] = Growth inhibition of DLA cells at 500 ug/mL after 3 hrs; format: functional; conditions: Mus musculus; how it was run: as §2
[13] = system: Bacillus subtilis; assay: Antibacterial activity against Bacillus subtilis NCIM 2063 after 18 hrs by disc diffusion method; format: functional; how it was run: as §6
[14] = system: Microsporum audouinii; assay: Antifungal activity against Microsporum audouinii MUCC 545 after 48 hrs by tube dilution method; format: functional; how it was run: as §1
[15] = Growth inhibition of DLA cells at 62.5 ug/mL after 3 hrs; format: functional; conditions: Mus musculus; how it was run: as §2
[16] = Growth inhibition of EAC cells at 125 ug/mL after 3 hrs; format: functional; conditions: Mus musculus, Ehrlich; how it was run: as §2
[17] = system: Eudrilus; assay: Anthelmintic activity against Eudrilus sp. assessed as mean death time; format: functional
How it was run: (§7)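 Earthworms exposed to test suspensions at 2 mg mL−1, prepared by triturating compound with Tween 80 (0.5%) and distilled water, stirring 30 min, then diluting to 0.2% w/v. Mebendazole suspension was made the same way. Death was confirmed by moving worms into 50 °C warm water and looking for movement. Mean death time (min) taken from triplicate sets.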

[18] = system: Microsporum audouinii; assay: Antifungal activity against Microsporum audouinii MUCC 545 after 48 hrs by disc diffusion method; format: functional; how it was run: as §5
[19] = Growth inhibition of DLA cells at 250 ug/mL after 3 hrs; format: functional; conditions: Mus musculus; how it was run: as §2
[20] = system: Pontoscolex corethrurus; assay: Anthelmintic activity against Pontoscolex corethrurus ICARBC 408 assessed as mean paralyzing time; format: functional; how it was run: as §4
[21] = Growth inhibition of DLA cells after 3 hrs; format: functional; conditions: Mus musculus; how it was run: as §2
[22] = system: Pseudomonas aeruginosa; assay: Antibacterial activity against Pseudomonas aeruginosa NCIM 2034 after 18 hrs by tube dilution method; format: functional; conditions: NCIM 2034, 18 h; how it was run: as §3
[23] = system: Pseudomonas aeruginosa; assay: Antibacterial activity against Pseudomonas aeruginosa NCIM 2034 after 18 hrs by disc diffusion method; format: functional; how it was run: as §6
[24] = system: Candida albicans; assay: Antifungal activity against Candida albicans MUCC 29 after 48 hrs by disc diffusion method; format: functional; how it was run: as §5
[25] = system: Pontoscolex corethrurus; assay: Anthelmintic activity against Pontoscolex corethrurus ICARBC 408 assessed as mean death time; format: functional; how it was run: as §7
[26] = Growth inhibition of EAC cells at 500 ug/mL after 3 hrs; format: functional; conditions: Mus musculus, Ehrlich; how it was run: as §2
[27] = Growth inhibition of EAC cells at 31.25 ug/mL after 3 hrs; format: functional; conditions: Mus musculus, Ehrlich; how it was run: as §2
[28] = Anthelmintic activity against Megascoplex konkanensis ICARBC 211 assessed as mean death time; format: functional; how it was run: as §4
[29] = Anthelmintic activity against Megascoplex konkanensis ICARBC 211 assessed as mean paralyzing time; format: functional; how it was run: as §4
[30] = Growth inhibition of EAC cells at 250 ug/mL after 3 hrs; format: functional; conditions: Mus musculus, Ehrlich; how it was run: as §2
[31] = Growth inhibition of DLA cells at 125 ug/mL after 3 hrs; format: functional; conditions: Mus musculus; how it was run: as §2
[32] = system: Escherichia coli; assay: Antibacterial activity against Escherichia coli NCIM 2065 after 18 hrs by tube dilution method; format: functional; conditions: NCIM 2065, 18 h
[33] = system: Candida albicans; assay: Antifungal activity against Candida albicans MUCC 29 after 48 hrs by tube dilution method; format: functional; how it was run: as §1

SMILES | MIC [1] | CC50 [2] | MIC [3] | Time [4] | inhibition at 62.5 µg/mL [5] | inhibition zone (IZ) [6] | inhibition at 31.25 µg/mL [7] | inhibition zone (IZ) [8] | MIC [9] | inhibition zone (IZ) [10] | inhibition zone (IZ) [11] | inhibition at 500 µg/mL [12] | inhibition zone (IZ) [13] | MIC [14] | inhibition at 62.5 µg/mL [15] | inhibition at 125 µg/mL [16] | Time [17] | inhibition zone (IZ) [18] | inhibition at 250 µg/mL [19] | Time [20] | also measured
Cc1cc2nc(-c3ccc(C(=O)N[C@@H](Cc4cnc[nH]4)C(=O)N[C@@H](Cc4ccc(O)cc4)C(=O)O)cc3)[nH]c2cc1C | 6 mg/L (≈ 10.6 µM) | > 883 µM | 12.5 mg/L (≈ 22.1 µM) | 13.44 min | 3.57% | 16 mm | 13.2% | 17 mm | 6 mg/L (≈ 10.6 µM) | 11 mm | 17 mm | 26.3% | 13 mm | 25 mg/L (≈ 44.1 µM) | 10.5% | 7.14% | 23.08 min | 10 mm | 18.4% | 17.47 min | CC50 [21]: > 883 µM; MIC [22]: 12.5 mg/L (≈ 22.1 µM); inhibition zone (IZ) [23]: 23 mm; inhibition zone (IZ) [24]: 17 mm; Time [25]: 29.02 min; inhibition at 500 µg/mL [26]: 10.7%; inhibition at 31.25 µg/mL [27]: 3.57%; TIME [28]: 0.37 h; TIME [29]: 0.226 h; inhibition at 250 µg/mL [30]: 7.14%; inhibition at 125 µg/mL [31]: 21%; MIC [32]: 25 mg/L (≈ 44.1 µM); MIC [33]: 12.5 mg/L (≈ 22.1 µM)
C[C@H](NC(=O)[C@@H]1CCCN1C(=O)c1cc(-c2nc3ccc([N+](=O)[O-])cc3[nH]2)ccc1O)C(=O)O | 6 mg/L (≈ 12.8 µM) | > 1070 µM | 25 mg/L (≈ 53.5 µM) | 27.12 min | 7.14% | 17 mm | 7.89% | 18 mm | 12.5 mg/L (≈ 26.7 µM) | 9 mm | 16 mm | 34.2% | 13 mm | 6 mg/L (≈ 12.8 µM) | 18.4% | 14.3% | 35.69 min | 12 mm | 26.3% | 31.9 min | CC50 [21]: > 1070 µM; MIC [22]: 6 mg/L (≈ 12.8 µM); inhibition zone (IZ) [23]: 28 mm; inhibition zone (IZ) [24]: 22 mm; Time [25]: 43.55 min; inhibition at 500 µg/mL [26]: 25%; inhibition at 31.25 µg/mL [27]: 7.14%; TIME [28]: 0.585 h; TIME [29]: 0.436 h; inhibition at 250 µg/mL [30]: 17.9%; inhibition at 125 µg/mL [31]: 21%; MIC [32]: 12.5 mg/L (≈ 26.7 µM); MIC [33]: 6 mg/L (≈ 12.8 µM)
Cc1cc2nc(-c3c(I)cc(C(=O)N[C@@H](Cc4cnc[nH]4)C(=O)N4CCC[C@H]4C(=O)O)cc3I)[nH]c2cc1C | 6 mg/L (≈ 7.98 µM) | > 665 µM | 12.5 mg/L (≈ 16.6 µM) | 13.37 min | 10.7% | 13 mm | 13.2% | 18 mm | 6 mg/L (≈ 7.98 µM) | 13 mm | 14 mm | 52.6% | 16 mm | 25 mg/L (≈ 33.2 µM) | 28.9% | 10.7% | 23.86 min | 10 mm | 42.1% | 17.38 min | CC50 [21]: 583 µM; MIC [22]: 6 mg/L (≈ 7.98 µM); inhibition zone (IZ) [23]: 27 mm; inhibition zone (IZ) [24]: 25 mm; Time [25]: 29.33 min; inhibition at 500 µg/mL [26]: 35.7%; inhibition at 31.25 µg/mL [27]: 7.14%; TIME [28]: 0.373 h; TIME [29]: 0.228 h; inhibition at 250 µg/mL [30]: 28.6%; inhibition at 125 µg/mL [31]: 34.2%; MIC [32]: 12.5 mg/L (≈ 16.6 µM); MIC [33]: 6 mg/L (≈ 7.98 µM)
